Screening data from PubChem BioAssay.
Most compounds without a hit are left out; they make up all but 3.8% or so of the library.
MPTP block: mitochondrial permeability transition pore inhibitors, primary screen, biochemical, isolated mouse mitochondria, absorbance; 360,000 compounds, 1.4% hits; inhibition, % at 10 µM; Ca2+ swelling absorbance, 30 min; AID 602449, 2012;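 active means inhibition of 50% or more, scaled per plate between neutral and stimulator controls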;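 further: 0% = DMSO wells given calcium and 100% = 1 mM EGTA wells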
OX1R antag-1: OX1R (HCRTR1) antagonists, primary screen, fluorescence, CHO/OX1R cells, Fluo-8 calcium, orexin A; inhibition, % at 5 µM; Fluo-8 calcium fluorescence; 330,000 compounds, 0.43% hits; Orexin/Hypocretin receptor type 1 (Homo sapiens), O43613;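 active means inhibition above its plate's threshold, mean inhibition of all tested compounds on the plate plus 3 SD, cut at about 37% in these data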;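 further: 0% = orexin A challenge wells and 100% = SB-334867-A antagonist wells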
CHO parental Ca: ATP-evoked calcium signal inhibitors, parental CHO, primary screen, counter-screen for OX1R antagonist project, cell-based, fluorescence, Fluo-8 calcium dye; parental CHO-K1, ATP-induced calcium, Fluo-8 fluorescence; inhibition, % at 5.6 µM; 330,000 compounds, 0.63% hits;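 active means inhibition above that plate's mean sample inhibition plus 3 SD, cut at about 26% in these data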;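 further: 0% = ATP-challenged DMSO wells and 100% = DMSO wells without ATP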
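Test system: untransfected parental CHO cell line; also added: ATP stimulus; dosing: 5.6 µM, single dose; signal: calcium-sensitive Fluo-8 fluorescence; measure: percent inhibition of ATP-evoked calcium rise, normalized to controls; benchmarks: low control ATP plus DMSO, high control DMSO only; replication: one well per compound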
OX1R antag-2: antagonists of human orexin 1 receptor (OX1R) | Orexin/Hypocretin receptor type 1 (Homo sapiens), O43613 | OX1R-expressing cells, FRET antagonist read-out | inhibition, % at 6.6 µM | 330,000 compounds, 1.8% hits; in the data active means inhibition mostly above about 38%, no sharp cut-off; inactive means mostly below about 40%;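 further: 0% = agonist challenge alone and 100% = reference antagonist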
GPR7 antag: GPR7 receptor antagonists, primary screen, cell-based, fluorescence, single concentration; 290,000 compounds, 1.1% hits; inhibition, % at 4.4 µM; Neuropeptides B/W receptor type 1 (Homo sapiens), P48145; GPR7-expressing cells, fluorescence antagonist assay; AID 1861, 2009; in the data active means inhibition above about 16%, passing the limit was not always enough;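 further: cells stimulated with the agonist NPW; 0% = agonist with vehicle and 100% = vehicle without agonist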
Target sequence (P48145 whole entry, looked up): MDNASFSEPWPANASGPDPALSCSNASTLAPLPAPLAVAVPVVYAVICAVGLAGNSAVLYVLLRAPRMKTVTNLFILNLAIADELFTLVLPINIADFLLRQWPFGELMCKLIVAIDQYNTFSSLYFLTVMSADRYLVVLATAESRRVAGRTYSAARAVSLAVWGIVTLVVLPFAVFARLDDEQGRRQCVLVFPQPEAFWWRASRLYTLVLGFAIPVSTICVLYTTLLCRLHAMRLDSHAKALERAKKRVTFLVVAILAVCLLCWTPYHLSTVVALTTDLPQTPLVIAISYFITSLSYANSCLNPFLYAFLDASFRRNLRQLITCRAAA
Active calls of the source: *; . = not tested or not shown.

SMILES | MPTP block | OX1R antag-1 | CHO parental Ca | OX1R antag-2 | GPR7 antag
CCOC(=O)C1=C(C)N=c2sc(=Cc3ccc(OCC(=O)O)cc3)c(=O)n2C1c1ccc(SC)cc1 (stereo not given) | 0.6 | . | . | . | .
CCCNc1[nH]c(=O)n(C)c(=O)c1N=O | -1.5 | -20.6 | -2.9 | 69.1* | -2.9
NS(=O)(=O)c1ccc(NC(=O)COc2ccc(C(=O)c3ccc(F)cc3)cc2)cc1 | 33.1 | 17.1 | 33.8* | 8.8 | 1.8
COc1ccc(NC(=O)N(C)C[C@H]2OCc3cnnn3CCCC(=O)N([C@@H](C)CO)C[C@H]2C)cc1 | -0.4 | . | . | . | .
Cc1ccccc1C(=O)NNC(=O)C(=O)Nc1cccc(Cl)c1C | 0.6 | -19.3 | -21.5 | 9.7 | -2.0
O=C1c2cccc3c([N+](=O)[O-])ccc(c23)C(=O)N1c1nccs1 | 4.4 | 19.9 | 13.7 | 61.9* | 3.8
O=C(COC(=O)c1ccc2ncsc2c1)Nc1ccc(OC(F)(F)F)cc1 | -0.1 | 37.2* | 25.3 | -5.3 | .
CCOC(=O)c1c(C)[nH]c(C)c1C(=O)COC(=O)/C=C/c1ccccc1[N+](=O)[O-] | 0.1 | 27.4 | -17.9 | 35.3* | .
COc1ccc(NC(=O)CSCC(=O)Nc2ccccc2N2CCCCC2)cc1 | -1.3 | -7.6 | -29.7 | 36.5* | .
COc1ccc(OC)c(C(c2nnnn2Cc2ccco2)N2CCN(C)CC2)c1 (stereo not given) | -0.1 | -14.2 | -12.5 | 22.0 | 18.9
Cc1cc(Br)ccc1NC(=O)CCSc1ccccc1 | 6.7 | 23.2 | -19.1 | 2.8 | 0.0
O=C(c1ccc([N+](=O)[O-])s1)N1CCN(c2ccccn2)CC1 | -1.3 | -5.1 | 0.7 | 45.8* | 3.7
N#CC1C=Cc2c(ccc3ccccc23)N1C(=O)c1ccccc1 (stereo not given) | 1.0 | . | . | . | .
O=C(O)c1cnn2c(C(F)(F)F)cc(-c3ccco3)nc12 | -0.7 | -3.8 | 1.5 | 48.6* | -5.2
Cc1cc(=O)[nH]c(SCC(=O)Nc2ccc(F)cc2)c1C#N | 6.1 | -12.5 | -6.1 | 29.1 | -4.3
CC(C)CCN1CCN(C2CSCCSC2)CC1CCO (stereo not given) | -0.8 | -3.8 | -12.3 | 11.1 | -1.8
Cc1ccc(N2CC(C(=O)Nc3cccnc3)CC2=O)cc1C (stereo not given) | -0.6 | 4.2 | -4.3 | 8.0 | -5.4
CN(C)c1ccc(C(CNS(=O)(=O)c2ccc([N+](=O)[O-])cc2)N2CCCC2)cc1 (stereo not given) | 7.7 | -31.7 | -14.6 | 71.0* | .
COC1CCCN(C(=O)c2cccc(OC3CCN(S(=O)(=O)N(C)C)CC3)c2)C1 (stereo not given) | -1.2 | -23.7 | -3.2 | 12.5 | -10.8
COc1ccc(N(C(=O)c2cnccn2)C(C(=O)NC2CCCCC2)c2ccccc2)cc1 (stereo not given) | 1.0 | -48.5 | -18.2 | 18.0 | 10.0
Cc1nn(C)cc1C(=O)/C=C/c1ccc([N+](=O)[O-])cc1 | -0.1 | -12.9 | -17.9 | 25.3 | 0.7
O=C(NCCN1CCc2ccccc2C1)C1CCN(S(=O)(=O)N2CCCCC2)CC1 | 1.6 | -17.6 | -10.2 | 9.9 | 20.1*
O=C(NNC(=O)c1cnccn1)c1cccc([N+](=O)[O-])c1 | -3.2 | 4.2 | -4.2 | 43.6* | -15.9
O=C1C(=C(O)c2ccccc2)C(=O)c2ccccc21 | 0.3 | -7.2 | -11.5 | 4.7 | -13.1
Fc1ccc(NC(=S)Nc2cccnc2)c(F)c1F | 17.5 | 9.9 | 0.4 | 19.7 | -2.1
SMILES | MPTP block | OX1R antag-1 | CHO parental Ca | OX1R antag-2 | GPR7 antag
CCCn1c(O)c(N=NC(=O)CNC(=O)c2cccnc2)c2ccccc21 | -1.1 | -1.5 | -20.3 | 46.7 | 0.5
COc1ccc(-c2cc(C(=O)NCC3CCCO3)c3cc(C(C)C)ccc3n2)cc1 (stereo not given) | 0.4 | -57.7 | -30.2 | 0.3 | -16.7
O=[N+]([O-])c1ccc(Oc2ccc(Oc3ccc(C(F)(F)F)cn3)cc2)nc1 | 2.4 | -8.3 | -1.9 | 23.1 | -1.1
COc1cc(/C=N/O)ccc1Oc1ccc([N+](=O)[O-])cc1[N+](=O)[O-] | 1.7 | -24.4 | -17.6 | 39.5 | -4.0
CCN(C(=O)CSc1cccc[n+]1[O-])C1CCCCC1 | -0.7 | -22.1 | 4.7 | 3.9 | .
CN1CCCCC1(C)C(=O)NCc1ccc(F)cc1 (stereo not given) | -0.3 | . | . | . | .
COc1c2ccoc2c(OC[C@@H](O)C(C)(C)O)c2oc(=O)ccc12 | -0.6 | 7.8 | -14.2 | 62.4* | -6.7
CC(C)CC(=O)Nc1nc(-c2ccc(S(=O)(=O)N3CCOCC3)cc2)cs1 | 0.2 | . | . | . | -3.6
O=C(Nc1nccs1)c1ccc(-c2ccc(Cl)cc2)o1 | 1.6 | 5.7 | -31.0 | 49.4* | -10.4
Cc1c(/C=N/NC(=O)c2sc3ccccc3c2Cl)cnn1C | -2.6 | -19.0 | -12.6 | 47.8* | -3.2
COc1ccc(-c2csc(Nc3ccc(S(=O)(=O)Nc4cc(C)on4)cc3)n2)cc1 | 1.3 | 10.2 | 4.8 | 40.4* | -8.0
c1ccc(Nc2nc3ccccc3n3cnnc23)cc1 | 0.5 | 5.3 | -2.0 | 59.1* | -9.6
COc1ccc(C(=O)N/C(=C\c2ccc3c(c2)OCO3)C(=O)Nc2cccc(C(=O)O)c2)cc1 | -0.8 | -10.7 | 5.3 | 23.3 | -3.9
CC(C)NC(=O)c1ccc2c(=O)n(CC3CCCO3)c(=S)[nH]c2c1 (stereo not given) | 0.7 | -11.8 | -5.5 | 7.7 | 17.4*
Cc1ccc(F)cc1N=Cc1c(O)c2ccccc2oc1=O | -0.1 | -19.5 | -4.2 | 58.2* | -12.2
NS(=O)(=O)c1cccc(NC(=O)COC(=O)CCCc2c[nH]c3ccccc23)c1 | 1.0 | -11.3 | -8.9 | 12.9 | -3.6
N#Cc1c(NC(=O)CCn2cnc3ccccc3c2=O)oc(-c2ccccc2)c1-c1ccccc1 | 1.0 | -34.3 | -22.5 | 25.1 | 17.9*
CCOC(=O)CNC(=S)n1ncnc1N | 0.5 | -3.2 | 3.3 | 25.8 | 16.5*
Nc1c2c(nc3sc4c(c13)CCCC4)-c1ccccc1CC2 | 9.1 | -7.0 | -10.2 | 72.1* | -3.7
Cc1nc2ccc3[nH]snc3c2n1 | -0.1 | 5.0 | 4.1 | 51.9* | -0.4
COc1ccc(Br)cc1C(=O)Nc1cccc(NC(=O)c2ccco2)c1 | 8.5 | -11.0 | -8.7 | 44.2* | -15.6
Cc1nc2c(C)cccc2c2c1CCS2 | 2.1 | -14.6 | -14.3 | -0.7 | -6.3
